Results taken from the RNAGym collection of RNA variant scans (doi:10.1126/science.aae0568).
Variants at the floor of the assay were thinned out.

B1: tRNA (parent)
chain: GUUCCGUUGGCGUAAUGGUAACGCGUCUCCCUCCUAAGGAGAAGACUGCGGGUUCGAGUCCCGUACGGAACG

Variants of: B1
Experiment: yeast fitness relative to wild type (ratio to wild type); higher = fitter; tRNA-Arg(CCU), competitive growth, 37 C, YPD
In short: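 Variants of the tRNA-Arg(CCU) gene were chemically synthesised with a 3% per-site mutation rate across 69 sites and placed at the native genomic locus in Saccharomyces cerevisiae. Six parallel replicates of the pooled strains were competed in YPD at 37°C for 24 hours, and gene amplicons from the start and end populations were read by 100-nucleotide paired-end sequencing. Darwinian fitness relative to wild type was derived from changes in genotype frequencies. Genotypes required ≥ 100 starting reads, and estimates < 0.5 were set to 0.5.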

Going from GUUCCGUAGGCGUAAUGGUAACGCGUCUCCCUCCUAAGGAGUAGACCGCGGGUUGGAGUCCCGUACGGAACG to GUUUCGUUGGCGUAAUGGCAACGCGUCUCCCUCCUAAGGAGAAGACUGCGGGUUCGAGUCCCGUACGGAACG, the yeast fitness rises from ≤ 0.5 to 0.927.

Going from GUUCCGUUGGCGUGAUGGCAUCGCGUCUCCCUCCUAAGGAGAAGACUGCGGGUUCGAGUCCCGUACGGAACG to GUUCCGUUGGCGUAAUGGUAACGCGUCUCCCUCCUAAGGAGAAGACUGCGGGUUCGACUUCCGUAGGGAACG, the yeast fitness falls from 0.503 to ≤ 0.5.

GUUCCGCUGGCGUAAUGGUAACGCGUUUCCCUGGUAAGGAGAAAACUGCAGAUUCGAGUCCCGUACGGAACG and GUUCCGUAGGCGUAUUGGUAACGCGUCUCCCUCCUAAGGAGAAGACUGCGGGUUCGAGUCUCGUACGGAACG cannot be ordered by yeast fitness: ≤ 0.5 for the first, ≤ 0.5 for the second.

GUCCCGUUGACGUAAUGGUAAAGGGUCUCCCUCCUAAGGAGAAGACUGCGGGUUCGAGUCCCGUACGGAACG and GUUCUGUUGGUGUAAUGGUAACGCGUCUCCCUCCUUAGGAGAAGACUGGGGGUUCGAGUCCCGUACGGAACG cannot be ordered by yeast fitness: ≤ 0.5 for the first, ≤ 0.5 for the second.

First: GUUCCGUUGGCGUAAUGGUAACGCGUCUCCUUCCUAAGGAGAAGACUGCGGGUUCGAGUGCCGUACGGAGCG
Second: GUUCCGUUGGUGUAAUGGUAACGCGUCUCCCUCCUAAGGAGAUGACUGCGGGUUCGAGUCCCGUAUGGAACG
The yeast fitness of the first is higher: 0.675 for the first, 0.555 for the second.

GUUCCGUUGGCGUAAUGGAAAUGCGUCUCCCCCCUAAGGAGAAGACUGCGGGUUCGAGUGCCGUACGGAACG and GUUCCGUUGGCGUAUUGGUAACGCGUCUCCCGCCUAAGGAGAAAACUGCAGGUACGAGUCCCGUACGGAACG cannot be ordered by yeast fitness: ≤ 0.5 for the first, ≤ 0.5 for the second.

First: GUUCCGUUGGCGUAAUGGUAACGCAUCUUCCUCCUAAGGAGAAGACUGCGGGUUCGAGUCCCGUACGGAACG
Second: GUUCCGUUGGAGUAAUGGUAAUGCGUCUCCCUCCUAAGCAGAAGACAGCGGGUUCGAGUCCCGUACGGAACG
The yeast fitness of the first is higher: 0.997 for the first, ≤ 0.5 for the second.

First: GUUCCGUUAGCGUAAUGGUAGCGCGUCUCCCUCCUAAGGGGACGACUGCGGGUACGAGUCCCGUACGGAACG
Second: GUUCCGUUGGCGUAAUGGUAACGUGUCUCCCUCCUAAGGAGAAGACUGCGGGUUAAAGUCCCGUACGGAACG
The yeast fitness of the first is lower: ≤ 0.5 for the first, 0.555 for the second.

GUUCCGAUGCCGUAAUGGUAACGCGUCUCGCUCCUUAGGAGAAGACUGCGGGUUCGAGUCCCGUACGGAACG and GUUCCGUUGGCGUAAUGGUAAGGCGUCUCCCUCCUAAGGAGAAGAUUGCGGGUUCGAGUCCCGUAGGGAACG cannot be ordered by yeast fitness: ≤ 0.5 for the first, ≤ 0.5 for the second.

Going from GUUCCGUCGGCGUAAUGGUAACGCGUGUCCCUCCUAAGGAGAAGACUGCGGGUUCGAGUCCCGUACGGAACG to GUUCCGUUGGCGUAAUGGUAACGCGUCUCCCUCCUAAGGAAAAGACUGCGGGUUCGAGUCCAGUACGGAACG, the yeast fitness rises from 0.647 to 0.777.

Compared with GUUCCGUUGGCGUAAUGGUAACGCGUCUCGCUCCUGAGGAGAAGACUGCGGGUUCGAGUCCCGUACGGAACG, GUUCCGUUGGCGUAAUGGUAACGCGUCUCCUUCCUAAGGAGAAGACUGGGGGUUCGAGUCCCGUACGGAACG is higher in yeast fitness: 0.679 for the first, 0.914 for the second.

Going from GUUCCGUUGGCGUAAUGGUAACGCGUUUCCCUCCUACGGAGAAGACUGCGCGUUCGAGUCCCGUACUGAACG to GUUCCGGUGGCGUAAUGGUAACGCGUCCCCCUCCUAAGGAGAAGACUGCGGGUUCGAGCCCCGCACGGACCG, the yeast fitness falls from 0.543 to ≤ 0.5.

GUUCCGUUGGCGUAAUGGUAACGGGUCUCCCUCCUAAGGAGAAGACUGCGGCUUCGAGUCCCGUACGGAACG and GUUCGGUUGGCGUAAUGGUAACGCGUCUCUCCCCUAAGGAGAACACUGCGGGUUCGAGUCCCGUACGGAACG cannot be ordered by yeast fitness: ≤ 0.5 for the first, ≤ 0.5 for the second.

Going from GUUCCGUUGGCGUAAUGGUAACGCGUCUCCCUCCUAAAGCGAAGACUGCGGGCUCGAGUCCCGUACGGAACG to GUUUCGUUGGCGUAAUGGUAACGAGUCUCCCUCCUAAGGAGAACACUGCCGGUGCGAGUCGCGUACGGAACG, the yeast fitness falls from 0.538 to ≤ 0.5.

Compared with GUUCCGUUGGCAUAAUGGUAACGCGUCUCCCUCCUAAGGAGUAGACUGCGGGUUCGAGUCGCGUACGGAACG, GUUCCGUUGGCGUAAAGGUAACGUGUCUCCCUCAUAAGGAGAAGACUGCGGGUUCGAGUCCCGUACGGAACG is higher in yeast fitness: 0.505 for the first, 0.656 for the second.

First: GUUCCGUUGGCGUAAUGGUAACGCGUCUCCCUCCUAAGGUGAAGACUGCGGGUUCGAGUCCCGUGCGGAUCG
Second: GUUCCGUUGGGGUAAUGGUAACGCGUUUCCCUGCUAAGGAGAAGACUGCGGAUUCGAGUCCCGUACGGAACG
The yeast fitness of the first is higher: 0.591 for the first, ≤ 0.5 for the second.

GGUCCGUUGGCGUAAUGGUAACGCGUCUCCCUCCUAAGGAGAAGACUGCGGGUGCGAGUCCCGUACGGAACG and GUUUCGUGGGCGUAUUGGUAACGCGUCUCCCUCCUAAGGAGAAGACUGCGGGUUCGAGUCCCGUACGGAACG cannot be ordered by yeast fitness: ≤ 0.5 for the first, ≤ 0.5 for the second.

Going from GUUCCGGUGGCGUAAUGAUAACGCGUCUCCCUCCUAAGGAGAAGACUACGGGUUCGAGUCCCGUACGGAACG to GUUCCGUUGGCGUAUUGGUAACGCGUCUCCCUCCUAAGGAGAAGACUACGGGUUCGAGUCCCGUACGGAACG, the yeast fitness rises from ≤ 0.5 to 0.763.

GUUCCGUUGGCGUAAUCGUAACGCGUCUGCCUCCUAAGGAGAGGACUGCGGGUUCGAGUCCCGUACGGAACG and GUUCCGUUGGCGUAAUGGUAUCGCGUCUCCCUCCUGAGGAGAAGACUGCGGGUUAGAGUCCCGUACCGAACG cannot be ordered by yeast fitness: ≤ 0.5 for the first, ≤ 0.5 for the second.

GUUCCGUUCGCGUCAUGGUUACCCGUCUCCUUCCUAAGGAGAAGACUGCGGGUUUGAGUCCCGUACGGAACG and GUUCCGUUGGCGUAAUGGUAACGCGUCUCCCUCGUAAGGAGAAGACUGGGGGUCCGAGUCUCGUACGGGACG cannot be ordered by yeast fitness: ≤ 0.5 for the first, ≤ 0.5 for the second.

Going from GUUCCGUUGGCGUAAUAGUAAUGCGUAUCGCUCCUAAGGAGAAGACUGAGGGUUCGAGUCCCGUACGGAACG to GUUCCAUUGGCGUAAUGGUCACGCGUCUCCCUCCUAAGGAGAAGACUGCGGGUUCGAGUCCCGUACGGAUCG, the yeast fitness rises from ≤ 0.5 to 0.739.

Compared with GUUCCGUUAGCGUAAUGGUAACGGGUCUCCCUCCUAAGGACAAGACUGCGGGCUCGAUUCCCGUACGGAACG, GUUCCGCUGCCGUAAUGGUAACGCGUCUCCCUCCUAAGGAGACGACUGCGGGUUCGAGUCCCGUACGGAACG is higher in yeast fitness: ≤ 0.5 for the first, 0.549 for the second.

Compared with GUUCCGUUGGAGUAAUGGUAACGCGUCUCCCUCCAAAGGAGAAGACUGCGGGUUCGAGUCUCGUACAGAACG, GUUCCGUUGGCGUAAUGGUACCGGGUCUCCCACCUAAGGAGCAGACUGCGGGUUCGAGUCCCGUUCGGAACG is higher in yeast fitness: ≤ 0.5 for the first, 0.543 for the second.

GGUCUGUUGGCGUAAUGGUACCGCGUCUCCCUCCUAAGGAGAAGACUACCGGUUCGAGUCCCGUACGGAACG and GUUCCGUUGGCGUGAUGGUCACGCGUCUCCCUCCUAAGGCGAAGGAUGCGGGUUCGAGUCCCGUACGGAACG cannot be ordered by yeast fitness: ≤ 0.5 for the first, ≤ 0.5 for the second.

GUUCCGUUGGCGUAAUGGUAACCCGUCUCCCUCGUAAGGAGAAGACUGCGGGUUGGAGUCCCGUACGGAACG and GGUCCGUUGGCAUAAUGGUAACGCGUCUCCCUCCCAAGGAGAAGACUGCGGGUUCGAGUCCCGUACGGAACG cannot be ordered by yeast fitness: ≤ 0.5 for the first, ≤ 0.5 for the second.

First: GUUCCGUUGGCGUAAUGGUAACGCGUCUCCUUCCUAAGGAGAAGAAUGCGGGUUCGACUCCCGUACGGUACG
Second: GUUCCGUUGGCGUAAUGGUAACGCGUCUCCUUCCUAAGGUGAAGUCUGCGGGUUCGAGUCCCGUACGGAACG
The yeast fitness of the first is lower: 0.543 for the first, 0.618 for the second.

First: GUUCCGUUGGCGUAAUGGUAACGCGUAUCCCUCCUAAGGAGAAGACUGCGGGUUCGAGUCCCGUACGGAUCG
Second: GUUACGUUGGCGUAAUGGUAACGCGUCUCACUCCUACGGAGAAGACUGCGGGUUCGAGUCCCGUACGGAACG
The yeast fitness of the first is higher: 0.962 for the first, ≤ 0.5 for the second.

First: GUCCCGUUGGCGUAAUGGUAACGCGUCUCCUUCCUAAGGAGAAGACUGCGGGUUCGAGUCCCGUCCGGAACG
Second: GUUCUGUUGGCGUAAUGGUAACGCGUCGCCCUCCUAAGGAGUAGACUGCGGGUUCGAGUCCCGUACGGAACG
The yeast fitness of the first is higher: 0.791 for the first, ≤ 0.5 for the second.

First: GUUCCGUUGGCGUAAUGGUAACGCGUCUCCCUCCUAAGGAGAAGACUGCGGGUUCGAGUCCUGUAGGGAACG
Second: GUUCCGUUGGCGUAAUGGUAACACGUCUCCCUCCUAAGGAGAAGAAUGCGGGUUCGAGUCCCGUACGGAACG
The yeast fitness of the first is lower: 0.731 for the first, 0.882 for the second.

First: GUUCCGUUGGCGUAAUGGUAACGCGUCUCCCUCCUAAGGAGAAGACUGCAGGUUCGAGACCCGUACCGAACG
Second: GUUCGGUUGGCGUAAUGGUAACGCGUCUCCCUCCUGAGGAGAACACUGCGGGUUCGAGUCCCGUACGGAACG
The yeast fitness of the first is lower: ≤ 0.5 for the first, 0.672 for the second.

Going from GUUCCGUCGGCGUAAUGGUAACGCGUCUCCCUCCUAAGGAGUAGACUGCGGGUUCGAGUCCUGUCCGGAACG to GUUCCGUUGGCGUAGUGGUAACGCGUAUCCCUCCUAAGGAGAAGACUGCGGGUUCGAGUGCCGUACGGAACG, the yeast fitness falls from 0.534 to ≤ 0.5.

First: GUUCUGUUGGCGUAAUGGUAACGCGUCUCCCUCCUAAGAAGAAGACUGCGGGUUCGAGUCCCGUACGGAACG
Second: GUUCCGUUGGCGUAAUGGUAACGUCUCUCCAUGCUAAGGAGAAGACUGCGGGUUCGAGUCCCGUUCGGAACG
The yeast fitness of the first is higher: 0.938 for the first, 0.584 for the second.

First: GUUCCGUUGGCGUAAUGGUAACGCGUCUCCCUCGUAAGGAGAAGACUGCGGGUUCGAGUCCCGAACGGAACG
Second: GUUCCGUUGGCGCAAUGCUAACGCGUCUCCCUCCUAAGGAGAAGACUGCGGCUUCAAGUCCCGUACGGAACG
The yeast fitness of the first is higher: 0.654 for the first, ≤ 0.5 for the second.

GUUCCGUUGGCGUAACGCUAACGUGUCUCCCUCCUAAGGUGAAGACUGCGGGUUUGAGACCCGUACGGAACG and GUUCCGUUGGCGUAAUGGUAACGCGUCUUCCUCCUAAGGAAAAGCCUGCGGGUUCGAGUCCCGUACUGAACG cannot be ordered by yeast fitness: ≤ 0.5 for the first, ≤ 0.5 for the second.

Going from GUUCCGUCGGCGUAAUGGUAACGCGUCUCCCUCCUAAGGAGAAGACUGCGGGUUCGAGUCCCGUACCGAACG to GUUCCGUUGGCGUGAUAGUAACGCGUCUCCCUCCUAAGGAGAACACUGCGGGUUCGAGUCCCGUUCGGAACG, the yeast fitness falls from 0.953 to ≤ 0.5.

GUUCCAUUCGGGUAAUGGUAAAGCGUCUCUGUCCUAAGGAGAAGACUGCGGGUUCGAGUCCCGUACUGAACG and GUUCCGUUAGCGUAAUGGUAACGCGUCUGCCUCCUAAGGAGAAGACUGCGGGGUCGAGUCCCGUACGGAACG cannot be ordered by yeast fitness: ≤ 0.5 for the first, ≤ 0.5 for the second.

GUUCCGUUGGCGUGAUGGUAACGCGUCUGCCUCCUAGGGAGAAGACUGCGGGUUCGAGUCCCGUAGGGAACG and GUUCCGUUGGGGUAAUGGUAACGCGUCUCCUUCCUAAGGAGAAGAGUGCGGGUUCGAGUCCCAUACGGAACG cannot be ordered by yeast fitness: ≤ 0.5 for the first, ≤ 0.5 for the second.

With GUUCCGUUGGCGUAAUGGUUACGCGUCUCCCUCCUGAGGAGAAGACUGCGGGUUGGAGUCCCGUACGGAACG the yeast fitness was 0.579.
